Bioassay records: PubChem, several laboratories
TAAR1 antagonist: antagonists of human TAAR1 | Q96RJ0 | CHO RD-HGA16 TAAR1, Fluo-8 calcium fluorescence, antagonist | inhibition, % at 3 µM | actives 1.5% (n = 360,000) | AID 624466;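 active = inhibition above a per-plate cutoff, the mean inhibition of test compounds on that plate plus 3 SD, cut at about 49% in these data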;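 also: 0% = DMSO plus EC80 beta-PEA response and 100% = DMSO alone without agonist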
Target sequence (Q96RJ0 whole entry, looked up): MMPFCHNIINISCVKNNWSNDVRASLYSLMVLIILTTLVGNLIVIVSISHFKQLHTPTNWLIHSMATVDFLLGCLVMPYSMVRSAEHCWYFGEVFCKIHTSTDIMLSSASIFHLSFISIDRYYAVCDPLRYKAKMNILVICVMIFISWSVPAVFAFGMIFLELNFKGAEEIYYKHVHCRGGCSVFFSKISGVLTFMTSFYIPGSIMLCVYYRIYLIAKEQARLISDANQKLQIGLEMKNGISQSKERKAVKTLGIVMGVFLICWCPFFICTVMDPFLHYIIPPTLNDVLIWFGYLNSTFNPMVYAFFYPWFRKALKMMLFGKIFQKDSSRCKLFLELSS
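Test system: CHO RD-HGA16 cells bearing hTAAR1 | Reagent: β-PEA, EC80 | Compound dosing: 3 µM, single point | Schedule: Dye loading 75 min at 37 °C, then 30 min room temperature | Signal: Calcium fluorescence with Fluo-8 | Evaluation: Percent inhibition of PEA-evoked calcium signal, max/basal emission ratio | Control set: DMSO-only wells and EC80 β-PEA-stimulated wells | Repeats: Singlicate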
LANA-H2A inh: blocks KSHV LANA binding to histone H2A/H2B | cell-free LANA-H2A/H2B peptide, fluorescence polarization | inhibition, % (test concentration not listed) | AID 2629 | Q9QR71 | actives 0.6% (n = 320,000); in the data active = inhibition mostly above about 10%, no sharp cut-off; inactive = mostly below about 6.7%
TAAR1 agonist: human TAAR1 agonism; Q96RJ0; activation, % at 3 µM; CHO RD-HGA16 TAAR1, Fluo-8 calcium fluorescence; vehicle wells 0%, saturating PEA agonist 100%; actives 0.99% (n = 360,000);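 active = activation above the mean activation of all test compounds in the run plus 3 SD, cut at about 38% in these data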
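Test system: RD-HGA16 (CHO) cells co-expressing Gα16 and hTAAR1; dosing: one-point dosing at 3 µM (nominal); timing: 17-24 h seeding, 75 min 37 °C dye, 30 min RT; signal: kinetic Fluo-8 calcium fluorescence; read-out basis: % activation relative to PEA EC100 response; controls: DMSO and PEA EC100; replicates: n 1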
GPR7 antagonist: human neuropeptides B/W receptor 1 antagonism | actives 1.1% (n = 290,000) | P48145 | inhibition, % at 4.4 µM | AID 1861 | GPR7-expressing cells, fluorescence antagonist assay; in the data active = inhibition above about 16%, passing the limit was not always enough;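 also: cells stimulated with the agonist NPW; 0% = agonist with vehicle and 100% = vehicle without agonist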
TRPN1 ag: activates the zebrafish TRPN1 channel; activation, % at 3 µM; HEK293 zebrafish TRPN1-YFP, Fluo-8 calcium fluorescence; 100% = response to 87 µM carbachol; AID 1424; actives 0.18% (n = 220,000);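 active = activation above its plate's cutoff, the mean activation of test wells on that plate plus 3 SD, cut at about 19% in these data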;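 also: 0% = DMSO alone and 100% = 87 µM carbachol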
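Control set: carbachol 87 µM as high control, DMSO as low control; system: HEK293 stable line with zebrafish TRPN1-YFP; read-out: % activation versus carbachol response; detection: intracellular calcium fluorescence with Fluo-8; doses: single test compound dose, 3 µM nominal, 0.3% DMSO; schedule: dye 1 h 37 °C plus 30 min RT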
TRPML3 agonist: activates the human TRPML3 channel; Q8TDD5; actives 0.29% (n = 220,000); activation, % at 3 µM; AID 1448; HEK293 TRPML3-YFP, Fluo-8 calcium fluorescence; 100% = the carbachol control signal;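 active = activation above its plate's cutoff, the mean activation of the plate's test wells plus 3 SD, cut at about 12% in these data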;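 also: 0% = DMSO only wells and 100% = carbachol wells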
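Test system – HEK293 line with stable expression of human TRPML3-YFP channel · Control set – carbachol 87 µM final as high control (100%), DMSO as low control (0%) · Signal – Fluo-8 calcium dye fluorescence, ex 470-495, em 515-575 nm · Incubation – 1-h 37 °C dye load, 5-s basal, 120-s post-compound reads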
Numbers without * were called inactive; · = no result shown; + = active, no number. Rows were chosen to be rich in hits. Some 3.4% of all compounds tested hit in one or more screens of this group.

SMILES | TAAR1 antagonist | LANA-H2A inh | TAAR1 agonist | GPR7 antagonist | TRPN1 ag | TRPML3 agonist
Cc1ccc(N(CC(=O)NCc2ccc(F)cc2)C(=O)CCC(=O)Nc2ccccn2)cc1C | 11 | 26* | 3 | 10 | · | ·
CC(C)c1cc(C(=O)Nc2cc(Cl)ccc2O)no1 | 17 | 13* | 0 | 18 | -1 | 0
CCCOCCOC(=O)c1[nH]c2c(c1C)C(=O)CC(c1cc(OC)ccc1OC)C2 (stereo not given) | 47 | -4 | 1 | 20* | 0 | 0
COc1ccccc1N(CC(=O)N1CCN(c2ccc(F)cc2)CC1)S(=O)(=O)c1ccc(C)cc1 | -32 | -3 | 3 | -4 | · | ·
O=C(Nc1ccc(S(=O)(=O)N2C[C@@H]3C[C@@H](C2)c2cccc(=O)n2C3)cc1)c1ccc(F)cc1 | 13 | -6 | -1 | · | · | ·
O=C(Nc1ccc(S(=O)(=O)Nc2cnc3ccccc3n2)cc1)c1cc(F)c(F)cc1Cl | 4 | 22* | 2 | 2 | · | ·
O=S(=O)(Nc1cc2nc3ccccc3nc2n1Cc1ccccc1)c1ccc(Cl)cc1 | 30 | + | 21 | 16 | 3 | 1
Cc1ccc2nc(C3CCCCC3)c(Cc3ccccc3)n2c1 | -18 | · | 15 | · | · | ·
O=[N+]([O-])c1ccc(O)c(/C=N/Nc2ccccn2)c1 | 73* | 3 | 45* | -2 | 1 | 1
CCc1ccc2oc(-c3cccc(NC(=O)c4cccnc4)c3)nc2c1 | 49* | -7 | 15 | -4 | 1 | 1
CC(C)(C)OC(=O)N1CCC2CCN(CCc3ccccc3)CC21 (stereo not given) | -11 | · | 0 | · | · | ·
CCN(CC(=O)Nc1c(F)cccc1F)C(=O)c1ccc2c(c1)S(=O)(=O)N=C1CCCCCN12 | 3 | -4 | 0 | · | · | ·
CCOC(=O)C1(C(=O)OCC)N=C(c2ccccc2)C=C1c1ccccc1 | -4 | · | -1 | · | · | ·
CCCNC(=O)C1(C)CCCN(Cc2cccc(Oc3ccccc3)c2)C1 (stereo not given) | -6 | · | 10 | · | · | ·
Cc1noc(C)c1NC(=O)Nc1ccc2c(c1)C(=O)N([C@H](C)CO)C[C@H](C)[C@H](CN(C)C)O2 | -5 | 46* | 1 | · | · | ·
CC1C(=O)N(Cc2cn(CCC3OCCCO3)nn2)CCS(=O)(=O)N1Cc1ccc(-c2ccc(F)cc2)cc1 (stereo not given) | 36 | · | 15 | · | · | ·
CC(C)(C)c1ccc(-c2cn(-c3ccc(Br)cc3)c3[n+]2CCCS3)cc1 | 15 | · | 6 | 56* | -1 | 0
O=C1NC[C@@H](CCCCN2C[C@H](Cc3ccccc3)N(CCc3ccc(O)cc3)C(=O)C2=O)N(Cc2ccccc2)C1=O | -20 | · | 2 | · | · | ·
COc1ccccc1NC(=O)Nc1nnc(CC(=O)Nc2ccccc2)s1 | 0 | -2 | 3 | 3 | 0 | 0
O=C1C2C3C=CC(C3)C2C(=O)N1c1ccncc1 (stereo not given) | 11 | 6 | 3 | -15 | 0 | 0
CC(C)c1ccc(NC(=O)N2CCc3ccccc3C2)cc1 | -1 | 3 | 23 | 41* | 0 | -1
COC(=O)C1=C(C)N(Cc2ccc(OC)cc2)C(=O)C1 | -7 | -2 | 2 | -6 | 0 | 0
CNc1nc(NCc2ccccc2)c2sccc2n1 | 31 | · | 46* | · | · | ·
C=CCOC(=O)C1=C(C)NC(SCC(=O)Nc2nccs2)=C(C#N)C1c1ccc(Cl)cc1 (stereo not given) | 30 | -2 | 8 | 3 | 1 | 0
CSc1ccc(CN2CCN(Cc3ccc([N+](=O)[O-])cc3)CC2)cc1 | 3 | -1 | -2 | 31* | 8 | 4
Cc1ccccc1C(=O)Nc1ccc(N2CCCC2)cc1 | 54* | -2 | 14 | -2 | 1 | 0
